Measurements of several laboratories.
Protocols differ between the studies behind these lines.
Target: Beta-adrenergic receptor kinase 1 (GRK2, Homo sapiens, UniProt P25098)
Residues used in one study (P25098 1-689): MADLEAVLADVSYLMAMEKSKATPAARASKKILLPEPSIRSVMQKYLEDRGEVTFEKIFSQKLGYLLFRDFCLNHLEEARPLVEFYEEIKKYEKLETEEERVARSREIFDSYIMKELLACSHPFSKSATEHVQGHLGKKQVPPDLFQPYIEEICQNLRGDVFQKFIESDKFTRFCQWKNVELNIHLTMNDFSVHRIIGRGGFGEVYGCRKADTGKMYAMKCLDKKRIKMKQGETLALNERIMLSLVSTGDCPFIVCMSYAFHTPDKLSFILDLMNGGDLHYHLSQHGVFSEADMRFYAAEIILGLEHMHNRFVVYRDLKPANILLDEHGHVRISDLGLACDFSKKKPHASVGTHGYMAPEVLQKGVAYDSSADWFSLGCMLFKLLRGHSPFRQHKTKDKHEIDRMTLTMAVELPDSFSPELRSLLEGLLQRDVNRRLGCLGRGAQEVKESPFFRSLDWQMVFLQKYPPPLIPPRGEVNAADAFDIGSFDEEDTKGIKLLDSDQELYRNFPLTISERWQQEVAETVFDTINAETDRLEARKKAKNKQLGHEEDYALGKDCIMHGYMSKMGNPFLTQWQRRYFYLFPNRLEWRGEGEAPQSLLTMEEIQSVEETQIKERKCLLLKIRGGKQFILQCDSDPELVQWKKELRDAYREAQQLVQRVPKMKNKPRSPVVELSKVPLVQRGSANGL

`O=C(NS(=O)(=O)c1ccc(NCC2CCOCC2)c([N+](=O)[O-])c1)c1ccc(N2CCN(Cc3ccc(C(F)(F)F)cc3-c3ccc(Cl)cc3)CC2)cc1Oc1cnc2[nH]ccc2c1` gave a remaining binding of 91% (cell-free assay, competition with immobilised ligand; 1 µM).
The remaining activity of `CC(C)(O)[C@H]1CC[C@H](Nc2ccc3ncc(-c4cccc(C(F)(F)F)c4)n3n2)CC1` is reported as 116% (enzyme activity, inhibitor; 1 µM).
`CC1CCCN1c1nccc(-c2cnn3ncccc23)n1` (stereo not shown) has a remaining binding of 69% (binding, competition with immobilised ligand; 1 µM).
`CCc1ccccc1C(=O)Nc1n[nH]c2c(C)c(F)c(C3C(C#N)=C(C)N(C)C(C)=C3C#N)cc12` has a remaining binding of 100% (cell-free assay, competition with immobilised ligand; 1 µM).
For `COc1cc2ncnc(Nc3ccc(Oc4ccccc4)c(C)c3C)c2cc1OC`, the inhibition was -2% (enzyme activity, inhibitor; 1 µM).
With `O=C(NC[C@@H]1[C@H]2CN(C(=O)OCc3cc(C(F)(F)F)cc(C(F)(F)F)c3)C[C@@H]12)c1ccc2[nH]nnc2c1` the remaining binding was 71% (cell-free assay, competition with immobilised ligand; 1 µM).
`CC(C)(C)c1nc2c(s1)c1nc(N)ncc1c1ccc(NS(=O)(=O)c3c(F)cccc3F)c(F)c12` gave a remaining activity of 90% (enzyme activity, inhibitor, radiometric; 1 µM).
`Cc1sc(C(=O)NC2COC2)cc1-n1cc(NC(=O)Nc2c(F)cccc2Cl)cn1` has a remaining activity of 106% (enzyme activity, inhibitor; 10 µM).
With `CN1CC(Oc2cnc(C#N)cc2-c2ccn3nc(NC(=O)C4CC4)cc3c2)C1` the inhibition was 5% (enzyme activity, inhibitor; 1 µM).
`Cc1cc(NC(=O)c2cccc3cc(-c4cccc5[nH]nc(N)c45)ccc23)ccc1F` gave an activity vs control of 73% (enzyme activity, inhibitor; 0.1 µM).
`c1ccc(CNc2nc(N3CCOc4ccccc43)nc3c2CCCC3)cc1` has an inhibition of -6.7% (target engagement in cells, inhibitor, chemoproteomics; 20 mM).
With `O=C1Nc2ccc(Cl)cc2C1=Cc1cc(Cl)c(O)c(Cl)c1` the remaining signal was 93.4% (cell-free assay; 0.5 µM).
`CCCS(=O)(=O)Nc1ccc(F)c(C(=O)c2c[nH]c3ncc(-c4ccc(Cl)cc4)cc23)c1F` has an inhibition of less than 20% (enzyme activity, inhibitor; 1 µM).
With `N#CCCc1ccc2c(c1)-c1[nH]c3ccc([N+](=O)[O-])cc3c1CC(=O)N2` the remaining signal was 96.4% (cell-free assay; 0.5 µM).
`Cc1noc([C@H]2C[C@@H](c3ccc(C(F)(F)F)cc3)CN(C(=O)N3CCS(=O)(=O)C3)C2)n1` gave a remaining binding of 83% (cell-free assay, competition with immobilised ligand; 1 µM).
With `CCCCNc1ncc2c(-c3ccc(F)cc3)nn(C[C@H]3CC[C@H](N)CC3)c2n1` the inhibition was -6.2% (target engagement in cells, inhibitor, chemoproteomics; 20 mM).
